≈ marks a conversion by molar mass, not a printed value. Calls of active or inactive are those of the source.
Legend:
[1] = system: Staphylococcus aureus; assay: Antibacterial activity against methicillin-resistant Staphylococcus aureus isolate A4.018 by CLSI M07-A8 method; format: functional
[2] = system: Streptococcus pneumoniae; assay: Antibacterial activity against Streptococcus pneumoniae by CLSI M07-A8 method; format: functional, organism-based
In short: (§1)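 Broth microdilution MIC run per CLSI M07-A8 (2009).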

[3] = system: Enterococcus faecalis; assay: Antibacterial activity against Enterococcus faecalis ATCC 29212 by CLSI M07-A8 method; format: functional; in short: as §1
[4] = system: Enterococcus faecium; assay: Antibacterial activity against Enterococcus faecium 7130724 by CLSI M07-A8 method; format: functional; in short: as §1
[5] = system: Streptococcus pyogenes; assay: Antibacterial activity against Streptococcus pyogenes ATCC BAA-595 by CLSI M07-A8 method; format: functional; in short: as §1
[6] = system: Escherichia coli; assay: Antibacterial activity against Escherichia coli S30 assessed as inhibition of protein synthesis after 2 hrs by luminescence analysis; conditions: S30, 2 h
[7] = Chemical stability of the compound in 15% v/v NaOH, 5% PEG-300, 0.9% saline, 55% v/v water at pH 7.2 to 7.8; format: physicochemical; conditions: buffer
[8] = system: Enterococcus faecalis; assay: Antibacterial activity against Enterococcus faecalis isolate NB04025 infected in CD1 mouse assessed as protection against bacterial infection administered immediately after infection measured on day 5; format: functional; conditions: isolate NB04025, 120 h
In short: (§2)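 Mouse lethal systemic infection: ip injection of 1 × 10^8 cfu/mouse (10−100× minimal lethal dose), E. faecalis in 50% sterile rat fecal extract, S. aureus in 0.9% NaCl. Therapy by tail-vein bolus at several doses, six mice per group. Started immediately for E. faecalis; at 1 and 5 h post-inoculation for S. aureus.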

[9] = system: Staphylococcus aureus; assay: Antibacterial activity against Staphylococcus aureus ATCC 49951 infected in CD1 mouse assessed as protection against bacterial infection administered 5 hrs post infection measured on day 5; format: functional; in short: as §2
[10] = system: Staphylococcus aureus; assay: Bacteriostatic activity against Staphylococcus aureus ATCC 01001 infected in thigh of CD1 mouse assessed as prevention of colony formation at 80 mg/kg, po administered 2 hrs post infection measured after 12 hrs; format: functional, organism-based; parameters: dose 80 mg/kg
In short: (§3)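 Female CD1 mice (21−25 g), made neutropenic with cyclophosphamide ip at 150 mg/kg (day −4) and 100 mg/kg (day −1). Left thigh infected im with 0.05 mL S. aureus ATCC 01001 (7.5 × 10^5 cfu/thigh), grown 16 h at 36 °C in cation-supplemented Mueller Hinton. Treatment given 2 h post-infection, four mice per group. At 12 or 24 h thighs were excised, homogenized in 0.9% NaCl, serially diluted and plated on blood agar for cfu.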

[11] = system: Staphylococcus aureus; assay: Bacteriostatic activity against Staphylococcus aureus ATCC 01001 infected in thigh of CD1 mouse assessed as prevention of colony formation at 80 mg/kg, po administered 2 hrs post infection measured after 24 hrs; format: functional, organism-based; parameters: dose 80 mg/kg; in short: as §3
[12] = system: Staphylococcus aureus; assay: Antibacterial activity against GE2270-A-resistant Staphylococcus aureus harboring tufA G258D mutant gene by CLSI M07-A8 method; format: functional
[13] = system: Staphylococcus aureus; assay: Antibacterial activity against Staphylococcus aureus ATCC 01001 infected in thigh of CD1 mouse assessed as prevention of colony formation at 32 mg/kg, ip administered 2 hrs post infection measured after 12 hrs; format: functional, organism-based; parameters: dose 32 mg/kg; in short: as §3
[14] = system: Staphylococcus aureus; assay: Antibacterial activity against Staphylococcus aureus ATCC 01001 infected in thigh of CD1 mouse assessed as prevention of colony formation at 32 mg/kg, ip administered 2 hrs post infection measured after 24 hrs; format: functional, organism-based; parameters: dose 32 mg/kg; in short: as §3

Row | Compound | MIC [1] | Activity [2] | MIC [3] | MIC [4] | MIC [5] | IC50 [6] | Stability [7] | ED50 [8] | ED50 [9] | Activity [10] | Activity [11] | Activity [12] | Activity [13] | Activity [14]
1 | CNC(=O)C[C@@H]1NC(=O)c2csc(n2)-c2ccc(-c3nc(NC(=O)C(F)(F)F)cs3)nc2-c2csc(n2)-c2csc(n2)[C@H]([C@@H](O)c2ccccc2)NC(=O)CNC(=O)c2nc(sc2COC)[C@H](C(C)C)NC(=O)c2nc1sc2C | > 32 µg/mL | Active | 1 µg/mL (≈ 0.839 µM) | 1 µg/mL (≈ 0.839 µM) | > 32 µg/mL | > 32000 nM |  |  |  |  |  |  |  | 
2 | CNC(=O)C[C@@H]1NC(=O)c2csc(n2)-c2ccc(-c3nc(NC(=O)CCCO)cs3)nc2-c2csc(n2)-c2csc(n2)[C@H]([C@@H](O)c2ccccc2)NC(=O)CNC(=O)c2nc(sc2COC)[C@H](C(C)C)NC(=O)c2nc1sc2C | 1 µg/mL (≈ 0.846 µM) | Active | 0.5 µg/mL (≈ 0.423 µM) | 0.5 µg/mL (≈ 0.423 µM) | > 32 µg/mL | > 16000 nM |  |  |  |  |  |  |  | 
3 | CNC(=O)C[C@@H]1NC(=O)c2csc(n2)-c2ccc(-c3nc(NC(=O)CCCCN)cs3)nc2-c2csc(n2)-c2csc(n2)[C@H]([C@@H](O)c2ccccc2)NC(=O)CNC(=O)c2nc(sc2COC)[C@H](C(C)C)NC(=O)c2nc1sc2C | 1 µg/mL (≈ 0.836 µM) | Active | 0.5 µg/mL (≈ 0.418 µM) | 1 µg/mL (≈ 0.836 µM) | 4 µg/mL (≈ 3.35 µM) | 1900 nM |  |  |  |  |  |  |  | 
4 | CNC(=O)C[C@@H]1NC(=O)c2csc(n2)-c2ccc(-c3nc(NC(=O)OCCCC(N)=O)cs3)nc2-c2csc(n2)-c2csc(n2)[C@H]([C@@H](O)c2ccccc2)NC(=O)CNC(=O)c2nc(sc2COC)[C@H](C(C)C)NC(=O)c2nc1sc2C | 0.5 µg/mL (≈ 0.408 µM) | Active | 0.25 µg/mL (≈ 0.204 µM) | 0.25 µg/mL (≈ 0.204 µM) | > 32 µg/mL | 2400 nM |  |  |  |  |  |  |  | 
5 | CNC(=O)C[C@@H]1NC(=O)c2csc(n2)-c2ccc(-c3nc(NC(=O)CCCCC(=O)OC)cs3)nc2-c2csc(n2)-c2csc(n2)[C@H]([C@@H](O)c2ccccc2)NC(=O)CNC(=O)c2nc(sc2COC)[C@H](C(C)C)NC(=O)c2nc1sc2C | > 32 µg/mL | Active | 4 µg/mL (≈ 3.23 µM) | 2 µg/mL (≈ 1.61 µM) | > 32 µg/mL | > 32000 nM |  |  |  |  |  |  |  | 
6 | CNC(=O)C[C@@H]1NC(=O)c2csc(n2)-c2ccc(-c3nc(NC(=O)O[C@H]4CC[C@H](C(=O)O)CC4)cs3)nc2-c2csc(n2)-c2csc(n2)[C@H]([C@@H](O)c2ccccc2)NC(=O)CNC(=O)c2nc(sc2COC)[C@H](C(C)C)NC(=O)c2nc1sc2C | 0.125 µg/mL (≈ 0.0987 µM) | Active | 0.06 µg/mL (≈ 0.0474 µM) | 0.03 µg/mL (≈ 0.0237 µM) | 2 µg/mL (≈ 1.58 µM) |  | > 1 weeks | 0.2 mg/kg | 4.3 mg/kg |  |  |  |  | 
7 | CC(=O)NC[C@H]1CN(c2ccc(N3CCOCC3)c(F)c2)C(=O)O1 |  |  |  |  |  |  |  |  |  | Active | Active |  |  | 
8 | CNC(=O)C[C@@H]1NC(=O)c2csc(n2)-c2ccc(-c3nc(NC(=O)OCCOCCOCCOC)cs3)nc2-c2csc(n2)-c2csc(n2)[C@H]([C@@H](O)c2ccccc2)NC(=O)CNC(=O)c2nc(sc2COC)[C@H](C(C)C)NC(=O)c2nc1sc2C | 4 µg/mL (≈ 3.11 µM) | Active | 0.5 µg/mL (≈ 0.389 µM) | 0.5 µg/mL (≈ 0.389 µM) | > 32 µg/mL | 10800 nM |  |  |  |  |  |  |  | 
9 | CNC(=O)C[C@@H]1NC(=O)c2csc(n2)-c2ccc(-c3nc(NC(=O)CCCCC(=O)O)cs3)nc2-c2csc(n2)-c2csc(n2)[C@H]([C@@H](O)c2ccccc2)NC(=O)CNC(=O)c2nc(sc2COC)[C@H](C(C)C)NC(=O)c2nc1sc2C | 0.125 µg/mL (≈ 0.102 µM) | Active | 0.06 µg/mL (≈ 0.049 µM) | 0.125 µg/mL (≈ 0.102 µM) | 4 µg/mL (≈ 3.27 µM) | 1200 nM |  | 5.5 mg/kg | 10.5 mg/kg |  |  | inactive |  | 
10 | CNC(=O)C[C@@H]1NC(=O)c2csc(n2)-c2ccc(-c3nc(NC(=O)CCCN(C)C)cs3)nc2-c2csc(n2)-c2csc(n2)[C@H]([C@@H](O)c2ccccc2)NC(=O)CNC(=O)c2nc(sc2COC)[C@H](C(C)C)NC(=O)c2nc1sc2C | 1 µg/mL (≈ 0.827 µM) | Active | 0.5 µg/mL (≈ 0.413 µM) | 1 µg/mL (≈ 0.827 µM) | 4 µg/mL (≈ 3.31 µM) | 2600 nM |  |  |  |  |  |  |  | 
11 | CCCCCCCCCC(=O)N[C@@H](Cc1c[nH]c2ccccc12)C(=O)N[C@H](CC(N)=O)C(=O)N[C@@H](CC(=O)O)C(=O)N[C@@H]1C(=O)NCC(=O)N[C@@H](CCCN)C(=O)N[C@@H](CC(=O)O)C(=O)N[C@H](C)C(=O)N[C@@H](CC(=O)O)C(=O)NCC(=O)N[C@H](CO)C(=O)N[C@@H]([C@H](C)CC(=O)O)C(=O)N[C@@H](CC(=O)c2ccccc2N)C(=O)O[C@@H]1C |  |  |  |  |  |  |  |  |  |  |  |  | Active | Active
12 | CNC(=O)C[C@@H]1NC(=O)c2csc(n2)-c2ccc(-c3nc(NC(=O)[C@H](CN)CCC(=O)O)cs3)nc2-c2csc(n2)-c2csc(n2)[C@H]([C@@H](O)c2ccccc2)NC(=O)CNC(=O)c2nc(sc2COC)[C@H](C(C)C)NC(=O)c2nc1sc2C | 1 µg/mL (≈ 0.807 µM) | Active | 0.5 µg/mL (≈ 0.403 µM) | 1 µg/mL (≈ 0.807 µM) | > 32 µg/mL |  |  | > 60 mg/kg | 9.5 mg/kg |  |  | inactive |  | 
13 | CNC(=O)C[C@@H]1NC(=O)c2csc(n2)-c2ccc(-c3nc(NC(=O)CCCCP(=O)(O)O)cs3)nc2-c2csc(n2)-c2csc(n2)[C@H]([C@@H](O)c2ccccc2)NC(=O)CNC(=O)c2nc(sc2COC)[C@H](C(C)C)NC(=O)c2nc1sc2C | > 32 µg/mL | Active | > 32 µg/mL | > 32 µg/mL | > 32 µg/mL | 1500 nM |  |  |  |  |  |  |  | 
14 | CNC(=O)C[C@@H]1NC(=O)c2csc(n2)-c2ccc(-c3nc(NC(=O)O[C@H]4CC[C@H](N)CC4)cs3)nc2-c2csc(n2)-c2csc(n2)[C@H]([C@@H](O)c2ccccc2)NC(=O)CNC(=O)c2nc(sc2COC)[C@H](C(C)C)NC(=O)c2nc1sc2C | 1 µg/mL (≈ 0.808 µM) | Active | 0.5 µg/mL (≈ 0.404 µM) | 0.5 µg/mL (≈ 0.404 µM) | 8 µg/mL (≈ 6.46 µM) |  |  | < 3.3 mg/kg | 19.3 mg/kg |  |  | inactive |  | 
15 | CNC(=O)C[C@@H]1NC(=O)c2csc(n2)-c2ccc(-c3nc(NC(=O)[C@H](C)CCC(=O)O)cs3)nc2-c2csc(n2)-c2csc(n2)[C@H]([C@@H](O)c2ccccc2)NC(=O)CNC(=O)c2nc(sc2COC)[C@H](C(C)C)NC(=O)c2nc1sc2C | 0.25 µg/mL (≈ 0.204 µM) | Active | 0.25 µg/mL (≈ 0.204 µM) | 0.5 µg/mL (≈ 0.408 µM) | 4 µg/mL (≈ 3.27 µM) |  |  | 11.1 mg/kg | 10.6 mg/kg |  |  | inactive |  | 
